ABCB1 block: ABCB1 efflux pump inhibitors, primary screen, cell-based, multiplex, flow cytometry, ABCG2 counter-screen; inhibition, % at 6.6 µM; ATP-dependent translocase ABCB1 (Homo sapiens), P08183; 190,000 compounds, 0.067% hits; CCRF-Adr cells, JC-1 efflux; in the data active = inhibition above about 40%;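 also: 0% = vehicle and 100% = reference inhibitor; higher value means more JC-1 retained so stronger ABCB1 efflux block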
Diaph act CS: compounds boosting diaphorase resazurin reduction – biochemical, uHTS, resorufin fluorescence, counter-screen for diaphorase-coupled primary assays, primary screen. Diaphorase/resazurin coupled assay, 16 min; hits give high values; 1 = vehicle wells, 0 = NADH-free wells. activation factor at 20 µM. 190,000 compounds, 0.005% hits. AID 1229, 2008;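 active = diaphorase activity raised at least twofold by the compound at 20 µM; inactive = activation factor below 2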
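Material: purified diaphorase enzyme from Clostridium kluyveri / Medium: HEPES pH 7.4 buffer with MgCl2 and Tween 20 / Schedule: enzyme reaction of 16 min at room temperature / Measured by: resorufin fluorescence, excitation 544 nm, emission 590 nm / Evaluation: rise in resorufin formation, marking diaphorase activation or chemical reduction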
ABCG2 block: ABCG2 efflux pump inhibitors, primary screen, multiplex with ABCB1, IgMXP3 cells, flow cytometry; JC-1 efflux; 190,000 compounds, 0.1% hits; AID 1325, 2008; inhibition, % at 6.6 µM; Broad substrate specificity ATP-binding cassette transporter ABCG2 (Homo sapiens), Q9UNQ0;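 active = inhibition above 80%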;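 also: 0% = DMSO and 100% = nicardipine control wells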
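Test system: IgMXP3 (ABCG2) plus far-red-tagged CCRF-Adr (ABCB1) cells. Reagent: JC-1 dye as substrate. Timing: 10 min exposure at 25 °C with rotation, no wash. Measured by: flow cytometric JC-1 green MFI at 530 nm. Read-out: percent efflux inhibition, scaled nicardipine 100% to DMSO 0%. Control set: nicardipine and DMSO wells.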
NCF1 inh: p47phox/p22phox peptide binding inhibitors, primary screen, biochemical, uHTS, NADPH oxidase regulatory subunit; Neutrophil cytosol factor 1 (Homo sapiens), P14598; fluorescence polarization, 2 h; inhibition, % at 24.7 µM; 220,000 compounds, 0.53% hits; AID 1274, 2008;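 active = inhibition above about 30%, limit read from the data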;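 also: 0% = p47phox with labelled peptide and 100% = labelled peptide alone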
Target sequence (P14598 whole entry, looked up): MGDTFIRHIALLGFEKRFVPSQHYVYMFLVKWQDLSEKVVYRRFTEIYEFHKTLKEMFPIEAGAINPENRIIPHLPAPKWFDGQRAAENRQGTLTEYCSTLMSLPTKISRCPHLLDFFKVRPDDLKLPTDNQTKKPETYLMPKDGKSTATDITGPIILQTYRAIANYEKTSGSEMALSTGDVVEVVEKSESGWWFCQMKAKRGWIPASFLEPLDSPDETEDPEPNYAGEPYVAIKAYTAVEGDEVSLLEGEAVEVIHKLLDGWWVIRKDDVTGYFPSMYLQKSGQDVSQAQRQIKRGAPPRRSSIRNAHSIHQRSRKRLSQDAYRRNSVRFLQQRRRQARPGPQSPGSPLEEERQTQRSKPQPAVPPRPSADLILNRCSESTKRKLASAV
Diaphorase inh: diaphorase inhibitors and chemical oxidizers, primary screen, counter-screen for diaphorase-coupled primary assays, biochemical, uHTS, resorufin fluorescence | diaphorase resazurin-to-resorufin fluorescence, NADH, 16 min; bacterial (C. kluyveri) enzyme, not human | inhibition, % at 20 µM | 190,000 compounds, 0.69% hits | AID 1217, 2008;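 active = primary screen inhibition at 20 µM above a set limit, cut at about 50% in these data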;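 also: plate controls were DMSO with full reaction for no effect and wells lacking NADH for full effect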
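Benchmarks: positive control wells lacking NADH, neutral wells with DMSO only. System: bacterial diaphorase enzyme (C. kluyveri). Input: 0.14 U/mL diaphorase, enzyme working solution. Detection: resorufin fluorescence, excitation 544 nm, emission 590 nm. Times: 16-min room-temperature incubation before reading.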
Efa HMGR inh: inhibitors of E. faecalis class II HMGR, primary screen, biochemical, Enterococcus faecalis; HMG-CoA reductase (Enterococcus faecalis, mvaE); purified E. faecalis HMGR, NADPH absorbance 340 nm kinetic; inhibition, % at 10 µM; 190,000 compounds, 0.41% hits;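 active = inhibition above a set limit, the median over all tested compounds plus 3 SD, cut at about 9.5% in these data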;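 also: enzyme runs in reverse so mevalonate oxidation gives rising NADPH absorbance; 0% = complete reaction with DMSO and 100% = background rate lacking mevalonate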
Starred values were filed as active, the others as inactive; . = no result given; ! = repeats disagree. Most compounds without a hit are left out; they make up all but 1.6% or so of the library.

SMILES	ABCB1 block	Diaph act CS	ABCG2 block	NCF1 inh	Diaphorase inh	Efa HMGR inh
CN=C(Cc1ccccc1)C1=C(O)CC(C)(C)CC1=O	2	1	3	.	-4	-6
CCOC(=O)C1=C(C)NC(=O)NC1c1ccc(C)o1 (stereo unspecified)	1	0.9	4	-24	6	-3
CCOC(=O)c1c(C)nc2sc3c(=O)n(-c4ccc(C(C)=O)cc4)cnc3c2c1-c1ccc(Cl)cc1	0	0.9	-1	-13	12	-7
CCN1CCN(Cc2ccc(NC(=O)c3ccc(C)c(NC(=O)c4cc(-c5ccc(Br)cc5)n[nH]4)c3)cc2C(F)(F)F)CC1	.	.	.	63*	.	.
COc1cc(C2NC(=O)NC(c3ccccc3)=C2C(C)=O)cc(Cl)c1OCC(=O)O (stereo unspecified)	0	1	0	-6	4	14*
Cc1ccc(C(=O)N2c3ccccc3CC2C)o1 (stereo unspecified)	1	1	12	41*	1	2
Cc1c(C(=O)N2CCC(Cc3ccccc3)CC2)sc2ncnc(N3CCC(C)CC3)c12	1	0.8	1	-5	24	-1
COc1ccc(OC)c(N(CC(=O)N2CCC(C)CC2)S(=O)(=O)c2ccccc2)c1	0	0.9	0	-3	9	-2
O=C(CCCc1c[nH]c2ccccc12)Nc1ccc(S(=O)(=O)Nc2ncccn2)cc1	.	.	.	-35	.	.
COc1ccc(C(=O)NC(=S)NNC(=O)c2cnccn2)cc1OC	0	0.3	10	-5	74*	0
COc1ccc(C/C(C)=N/NC(=O)c2ccc(Cl)cc2)cc1	0	1	1	-1	-4	10*
Cc1ccc(-n2nc3cc(C)c(N)cc3n2)cc1	0	0.2	0	3	76*	-7
Cc1nc2ccc(Cl)cc2nc(C)/c1=N\O	1	0.4	12	-3	58*	1
CNc1ccc(Br)cc(C(=O)/C=C/c2ccc(OC)cc2OC)c1=O	-1	0.6	-5	-18	42	0
COc1cc(/C=C(/Sc2nnc(-c3ccc(F)cc3)o2)C(=O)O)ccc1OC(F)F	0	1	0	-12	-4	10*
O=C(Oc1ccc(-c2cnc3ccccc3n2)cc1)c1cc([N+](=O)[O-])ccc1Cl	1	1	21	35*	0	-2
CCCCCc1cc(=O)[nH]c(=S)[nH]1	.	.	.	-6	.	.
COc1cc(S(=O)(=O)Nc2ccc(C)cc2)ccc1N=Cc1c(C)c(C#N)c(=O)n(C)c1O	0	1	0	-46	-1	-8
O=C(COC(=O)CCc1c[nH]c2ccccc12)NC1CCS(=O)(=O)C1 (stereo unspecified)	0	1	-2	-14	0	15*
CCCCn1c(=O)c2ccccc2c2ccccc2c1=O	0	0.8	0	3	17	32*
COc1ccc(-c2c(=O)n(OCc3ccccc3[N+](=O)[O-])c3ccccc3[n+]2[O-])c(OC)c1	3	0.5	20	6	51*	-4
COc1ccc(CNC(=O)C(NC(C)=O)C(=O)Nc2ccc(C(C)C)cc2)cc1 (stereo unspecified)	0	0.9	1	4	6	12*
O=c1cc(O)c2sc(Nc3cccc(C(F)(F)F)c3)nc2[nH]1	-1	0.3	-2	-31	66*	3
Nc1nc(-c2ccccc2)cc(-c2ccccc2O)n1	0	0.9	2	-15	14	3
COc1cc(NC(=O)c2cc(C)on2)cc(C(=O)Nc2cccc(C(F)(F)F)c2)c1	.	.	.	43*	.	.
SMILES	ABCB1 block	Diaph act CS	ABCG2 block	NCF1 inh	Diaphorase inh	Efa HMGR inh
Cc1cccc(-n2c(O)cnc2Nc2nc(C)cc(C)n2)c1	0	1	3	40*	3	-4
CN(CCCC[C@H](CNCc1ccc(-c2ccccc2)cc1)N1C[C@H](c2ccccc2)N(CCc2ccc(Cl)c(Cl)c2)C(=O)C1=O)Cc1ccc(-c2ccccc2)cc1	.	.	.	51*	.	.
COc1cc(CNc2ccc(N3CCCC3)cc2)cc(Cl)c1OC	0	0.5	0	7	55*	-1
CN1CCN(C2=Cc3ccccc3Sc3cc(F)c(F)cc32)CC1	3	1	8	-4	4	-2
Oc1[nH]c(=S)sc1C=C1N=c2ccccc2=N1	.	.	.	-35	.	.
CCOC(=O)C1=C(C)OC(N)=C(C#N)C1c1cc2cc(C)ccc2nc1N1CCCCC1 (stereo unspecified)	0	0.8	0	49*	16	2
c1ccc(Oc2ccc(-c3ccnc4nc(N5CCOCC5)nn34)cc2)cc1	0	0.9	0	-5	7	-9
O=C(NN1S(=O)(=O)c2ccccc2S1(=O)=O)c1ccc(Br)cc1	0	1.1	0	6	-8	16*
O=C(Nc1ccc(Nc2ccncc2)cc1)c1ccc(Nc2ccnc3ccc([N+](=O)[O-])cc23)cc1[N+](=O)[O-]	.	.	.	71*	.	.
Cc1ccc(/C=N/Nc2ccnc3cc(Cl)ccc23)c(C)c1	0	1.3	0	47*	-35	-7
COc1ccc(CNC(=O)c2ccc(C)o2)cc1	0	0.9	0	-3	11	-1
O=C(Nc1cccc(S(=O)(=O)N2CCOCC2)c1)c1ccc2ccccc2n1	.	.	.	-12	.	.
COc1ccc(-c2ccc(-c3nc4c(c(=O)[nH]c(=O)n4Cc4ccccc4)n3C)o2)c([N+](=O)[O-])c1	2	0.7	17	55*	26	-5
Cn1cc(/C=C(\C#N)C(=O)Nc2cccc([N+](=O)[O-])c2)c2ccccc21	-1	1.1	-8	37*	-6	-3
S=c1[nH]c(-c2ccccc2)cn1/N=C/c1ccncc1	.	.	.	-2	.	.
CCCCCCCCCC(=O)Nc1cccnc1	0	0.8	0	0	21	10*
CC(=O)NNc1nc2ccccc2s1	0	0.9	1	-13	5	0
O=c1[nH]nc(-c2ccc(F)cc2)cc1Cc1ccc(F)cc1	.	.	.	37*	.	.
O=C(CCCC(=O)NC1CCCC1)NC1CCCC1	1	0.9	2	-8	11	-4

Screens: PubChem, several laboratories
